ChEMBL document CHEMBL1150387, “Development and experimental validation of a docking strategy for the generation of kinase-targeted libraries” (J Med Chem, 2008)

How the values were obtained:
[1] = target: Protein kinase C alpha type (Homo sapiens) (UniProt P17252); assay: Inhibition of PKCalpha at 10 uM by HTRF assay relative to control
How it was run: (§1)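 HTRF kinase assay, one panel of kinases. Inhibitor stock 50 µM in 100% DMSO; tested at 10 µM. ATP and substrate at final levels near Km. Final buffer: 50 mM Hepes/NaOH pH 7.4, 40 µM Na3VO4, 0.005% Tween-20, 1 mM DTT, MnCl2 or MgCl2 at kinase-dependent levels. Started by adding ATP/substrate. Reaction run at room temperature, time varied by kinase. Detection mix in 50 mM Hepes pH 7.4, 0.1% BSA, 150 mM KF, incubated ≥1 h at room temperature. Activity expressed as % of uninhibited control; n=2.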

[2] = target: Calcium/calmodulin-dependent protein kinase type II subunit alpha (Homo sapiens) (UniProt Q9UQM7); assay: Inhibition of CaMK2alpha at 10 uM by HTRF assay relative to control; how it was run: as §1
[3] = target: Tyrosine-protein kinase Lck (Homo sapiens) (UniProt P06239); assay: Inhibition of Lck at 10 uM by HTRF assay relative to control; how it was run: as §1
[4] = target: Cyclin-dependent kinase 1 (Homo sapiens) (UniProt P06493); assay: Inhibition of CDK1 at 10 uM by HTRF assay relative to control; how it was run: as §1
[5] = target: Protein-tyrosine kinase 6 (Homo sapiens) (UniProt Q13882); assay: Inhibition of Brk at 10 uM by HTRF assay relative to control; how it was run: as §1
[6] = target: Receptor-type tyrosine-protein kinase FLT3 (Homo sapiens) (UniProt P36888); assay: Inhibition of FLT3 at 10 uM by HTRF assay relative to control; how it was run: as §1
[7] = target: T1, Inhibitor of nuclear factor kappa-B kinase subunit beta (Homo sapiens) (UniProt O14920); assay: Inhibition of IKK-beta at 10 uM by HTRF assay relative to control; how it was run: as §1
T1 sequence (whole entry): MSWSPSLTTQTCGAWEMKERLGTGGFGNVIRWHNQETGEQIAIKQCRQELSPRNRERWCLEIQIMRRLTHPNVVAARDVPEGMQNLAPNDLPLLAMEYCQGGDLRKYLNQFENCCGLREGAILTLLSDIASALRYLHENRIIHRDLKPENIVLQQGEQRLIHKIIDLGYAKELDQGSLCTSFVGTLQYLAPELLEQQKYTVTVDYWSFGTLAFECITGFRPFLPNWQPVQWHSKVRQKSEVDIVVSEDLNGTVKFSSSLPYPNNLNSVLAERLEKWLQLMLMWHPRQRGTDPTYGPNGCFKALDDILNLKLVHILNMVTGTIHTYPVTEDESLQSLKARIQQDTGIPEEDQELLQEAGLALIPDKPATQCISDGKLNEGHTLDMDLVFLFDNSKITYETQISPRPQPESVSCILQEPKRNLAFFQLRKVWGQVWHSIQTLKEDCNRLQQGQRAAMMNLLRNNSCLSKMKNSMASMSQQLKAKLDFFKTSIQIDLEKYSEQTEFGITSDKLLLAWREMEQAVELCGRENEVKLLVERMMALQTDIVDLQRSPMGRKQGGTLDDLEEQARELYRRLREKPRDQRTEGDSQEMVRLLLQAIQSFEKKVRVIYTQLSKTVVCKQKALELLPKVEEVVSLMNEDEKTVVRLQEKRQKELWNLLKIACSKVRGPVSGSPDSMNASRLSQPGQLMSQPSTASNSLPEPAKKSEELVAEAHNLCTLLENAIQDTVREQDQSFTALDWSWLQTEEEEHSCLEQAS

[8] = target: Ribosomal protein S6 kinase alpha-3 (Homo sapiens) (UniProt P51812); assay: Inhibition of RSK2 at 10 uM by HTRF assay relative to control; how it was run: as §1
[9] = target: T2, Serine/threonine-protein kinase Chk1 (Homo sapiens) (UniProt O14757); assay: Inhibition of CHK1 at 10 uM by HTRF assay relative to control; how it was run: as §1
T2 sequence (whole entry): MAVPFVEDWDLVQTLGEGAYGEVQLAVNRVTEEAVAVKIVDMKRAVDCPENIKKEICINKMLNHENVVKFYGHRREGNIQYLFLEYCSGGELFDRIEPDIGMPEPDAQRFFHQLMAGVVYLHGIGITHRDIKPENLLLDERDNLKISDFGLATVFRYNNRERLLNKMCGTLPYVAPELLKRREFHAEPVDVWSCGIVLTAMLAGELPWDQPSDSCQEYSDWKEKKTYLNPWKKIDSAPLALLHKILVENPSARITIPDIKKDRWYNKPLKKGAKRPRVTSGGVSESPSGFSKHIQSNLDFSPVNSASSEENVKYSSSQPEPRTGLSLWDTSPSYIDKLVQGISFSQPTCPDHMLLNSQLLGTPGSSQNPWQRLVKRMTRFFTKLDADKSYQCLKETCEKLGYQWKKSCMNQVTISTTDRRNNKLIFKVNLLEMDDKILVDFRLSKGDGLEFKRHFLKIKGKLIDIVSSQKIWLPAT

[10] = Inhibition of IRK at 10 uM by HTRF assay relative to control; how it was run: as §1
[11] = target: Vascular endothelial growth factor receptor 2 (Homo sapiens) (UniProt P35968); assay: Inhibition of KDR at 10 uM by HTRF assay relative to control; how it was run: as §1
[12] = target: Mitogen-activated protein kinase 8 (Homo sapiens) (UniProt P45983); assay: Inhibition of JNK1 at 10 uM by HTRF assay relative to control; how it was run: as §1
[13] = target: Insulin-like growth factor 1 receptor (Homo sapiens) (UniProt P08069); assay: Inhibition of IGF1R at 10 uM by HTRF assay relative to control; how it was run: as §1
[14] = target: RAC-alpha serine/threonine-protein kinase (Homo sapiens) (UniProt P31749); assay: Inhibition of AKT1/PKBalpha at 10 uM by HTRF assay relative to control; how it was run: as §1
[15] = target: Fibroblast growth factor receptor 1 (Homo sapiens) (UniProt P11362); assay: Inhibition of FGFR1 at 10 uM by HTRF assay relative to control; how it was run: as §1
[16] = target: Epidermal growth factor receptor (Homo sapiens) (UniProt P00533); assay: Inhibition of EGFR at 10 uM by HTRF assay relative to control; how it was run: as §1
[17] = target: Proto-oncogene tyrosine-protein kinase Src (Homo sapiens) (UniProt P12931); assay: Inhibition of Src at 10 uM by HTRF assay relative to control; how it was run: as §1
[18] = target: Tyrosine-protein kinase Fes/Fps (Homo sapiens) (UniProt P07332); assay: Inhibition of FES at 10 uM by HTRF assay relative to control; how it was run: as §1
[19] = target: Rho-associated protein kinase 2 (Homo sapiens) (UniProt O75116); assay: Inhibition of ROCK2 at 10 uM by HTRF assay relative to control; how it was run: as §1
Rho-associated protein kinase 2 (Homo sapiens), sequence (O75116 whole entry, looked up): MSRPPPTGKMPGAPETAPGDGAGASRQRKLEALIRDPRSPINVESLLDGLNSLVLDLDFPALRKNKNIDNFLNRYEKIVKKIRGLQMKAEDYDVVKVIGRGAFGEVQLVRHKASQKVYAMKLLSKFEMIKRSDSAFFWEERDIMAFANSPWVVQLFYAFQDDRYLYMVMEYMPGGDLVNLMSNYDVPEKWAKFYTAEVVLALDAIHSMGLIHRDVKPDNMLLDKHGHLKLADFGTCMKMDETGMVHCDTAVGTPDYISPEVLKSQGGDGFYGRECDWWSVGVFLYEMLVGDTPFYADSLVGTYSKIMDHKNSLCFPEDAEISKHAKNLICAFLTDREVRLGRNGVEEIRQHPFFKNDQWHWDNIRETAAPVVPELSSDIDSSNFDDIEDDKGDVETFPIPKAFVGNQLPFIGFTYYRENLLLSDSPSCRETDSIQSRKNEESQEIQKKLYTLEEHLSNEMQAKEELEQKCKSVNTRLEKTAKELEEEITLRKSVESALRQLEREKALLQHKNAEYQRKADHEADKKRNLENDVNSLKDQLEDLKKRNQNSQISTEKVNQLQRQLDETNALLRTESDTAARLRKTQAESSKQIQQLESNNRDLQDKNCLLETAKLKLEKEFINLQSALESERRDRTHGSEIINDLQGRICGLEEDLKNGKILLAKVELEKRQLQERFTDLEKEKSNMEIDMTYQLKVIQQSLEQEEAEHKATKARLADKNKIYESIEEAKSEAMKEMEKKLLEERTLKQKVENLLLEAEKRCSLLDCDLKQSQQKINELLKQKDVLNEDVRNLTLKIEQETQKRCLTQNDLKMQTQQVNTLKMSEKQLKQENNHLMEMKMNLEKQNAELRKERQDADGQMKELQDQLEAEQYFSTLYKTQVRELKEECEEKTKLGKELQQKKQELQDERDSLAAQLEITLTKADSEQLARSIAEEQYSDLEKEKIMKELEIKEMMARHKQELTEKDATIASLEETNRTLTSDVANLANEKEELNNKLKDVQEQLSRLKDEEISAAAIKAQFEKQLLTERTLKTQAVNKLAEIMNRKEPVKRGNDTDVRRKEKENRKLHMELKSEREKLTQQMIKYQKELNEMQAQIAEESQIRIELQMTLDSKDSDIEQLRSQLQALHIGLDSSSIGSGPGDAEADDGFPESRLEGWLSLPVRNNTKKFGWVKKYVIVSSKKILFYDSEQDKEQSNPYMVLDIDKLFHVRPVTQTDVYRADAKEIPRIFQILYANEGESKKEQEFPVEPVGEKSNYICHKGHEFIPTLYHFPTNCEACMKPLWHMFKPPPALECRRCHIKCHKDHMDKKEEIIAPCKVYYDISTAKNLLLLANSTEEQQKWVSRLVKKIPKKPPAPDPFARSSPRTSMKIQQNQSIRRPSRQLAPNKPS

Tyrosine-protein kinase Lck (Homo sapiens), sequence (P06239 2-509 limits assumed): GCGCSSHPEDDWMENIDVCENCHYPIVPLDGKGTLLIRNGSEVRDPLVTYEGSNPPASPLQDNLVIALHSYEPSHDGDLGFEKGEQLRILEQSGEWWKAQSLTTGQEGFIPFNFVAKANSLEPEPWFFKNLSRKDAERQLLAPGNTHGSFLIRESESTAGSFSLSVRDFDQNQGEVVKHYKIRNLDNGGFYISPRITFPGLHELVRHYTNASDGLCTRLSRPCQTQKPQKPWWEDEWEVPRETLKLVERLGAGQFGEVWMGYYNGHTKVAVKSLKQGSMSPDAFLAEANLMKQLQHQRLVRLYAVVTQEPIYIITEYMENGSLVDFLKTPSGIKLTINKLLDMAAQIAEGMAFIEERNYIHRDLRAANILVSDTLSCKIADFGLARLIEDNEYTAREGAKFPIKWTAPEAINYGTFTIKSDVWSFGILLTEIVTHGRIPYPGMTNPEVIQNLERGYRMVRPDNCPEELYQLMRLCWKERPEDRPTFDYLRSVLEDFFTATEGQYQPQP
Receptor-type tyrosine-protein kinase FLT3 (Homo sapiens), sequence (P36888 whole entry): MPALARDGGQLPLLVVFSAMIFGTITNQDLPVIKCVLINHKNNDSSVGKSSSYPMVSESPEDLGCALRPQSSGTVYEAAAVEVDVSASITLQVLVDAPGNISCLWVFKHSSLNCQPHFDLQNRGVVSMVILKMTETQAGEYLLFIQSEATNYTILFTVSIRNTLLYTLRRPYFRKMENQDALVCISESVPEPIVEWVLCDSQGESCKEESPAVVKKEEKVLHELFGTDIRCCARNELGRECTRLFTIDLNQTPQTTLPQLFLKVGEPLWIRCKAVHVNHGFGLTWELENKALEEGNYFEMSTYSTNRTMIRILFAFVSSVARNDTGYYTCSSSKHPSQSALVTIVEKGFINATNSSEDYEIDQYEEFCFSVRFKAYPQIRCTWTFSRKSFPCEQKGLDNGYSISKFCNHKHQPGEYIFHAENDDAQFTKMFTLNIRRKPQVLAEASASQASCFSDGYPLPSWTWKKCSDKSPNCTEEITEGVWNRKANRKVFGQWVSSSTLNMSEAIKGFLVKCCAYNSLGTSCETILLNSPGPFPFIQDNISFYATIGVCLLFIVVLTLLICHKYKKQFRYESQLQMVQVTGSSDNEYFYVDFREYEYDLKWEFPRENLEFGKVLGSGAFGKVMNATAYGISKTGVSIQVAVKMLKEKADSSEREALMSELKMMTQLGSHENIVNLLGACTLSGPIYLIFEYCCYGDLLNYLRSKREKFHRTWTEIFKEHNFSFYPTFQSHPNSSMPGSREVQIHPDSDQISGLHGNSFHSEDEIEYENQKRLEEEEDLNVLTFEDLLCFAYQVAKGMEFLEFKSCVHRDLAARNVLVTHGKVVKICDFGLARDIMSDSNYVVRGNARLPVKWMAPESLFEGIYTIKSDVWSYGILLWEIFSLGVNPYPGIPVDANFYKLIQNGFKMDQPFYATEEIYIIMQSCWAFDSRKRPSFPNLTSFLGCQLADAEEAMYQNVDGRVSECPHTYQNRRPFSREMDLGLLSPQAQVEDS
Protein-tyrosine kinase 6 (Homo sapiens), sequence (Q13882 whole entry, looked up): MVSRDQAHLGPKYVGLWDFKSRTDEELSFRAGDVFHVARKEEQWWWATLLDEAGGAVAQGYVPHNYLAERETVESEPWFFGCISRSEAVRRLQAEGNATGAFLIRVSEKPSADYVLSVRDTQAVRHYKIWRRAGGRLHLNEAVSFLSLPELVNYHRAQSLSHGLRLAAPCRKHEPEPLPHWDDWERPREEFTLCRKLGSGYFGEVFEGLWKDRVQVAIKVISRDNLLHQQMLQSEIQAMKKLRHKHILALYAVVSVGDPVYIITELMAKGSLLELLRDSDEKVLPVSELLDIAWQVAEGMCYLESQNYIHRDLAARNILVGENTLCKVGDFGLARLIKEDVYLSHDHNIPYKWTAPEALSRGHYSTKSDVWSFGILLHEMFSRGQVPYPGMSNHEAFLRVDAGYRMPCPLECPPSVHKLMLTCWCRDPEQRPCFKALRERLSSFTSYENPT
Vascular endothelial growth factor receptor 2 (Homo sapiens), sequence (P35968 whole entry): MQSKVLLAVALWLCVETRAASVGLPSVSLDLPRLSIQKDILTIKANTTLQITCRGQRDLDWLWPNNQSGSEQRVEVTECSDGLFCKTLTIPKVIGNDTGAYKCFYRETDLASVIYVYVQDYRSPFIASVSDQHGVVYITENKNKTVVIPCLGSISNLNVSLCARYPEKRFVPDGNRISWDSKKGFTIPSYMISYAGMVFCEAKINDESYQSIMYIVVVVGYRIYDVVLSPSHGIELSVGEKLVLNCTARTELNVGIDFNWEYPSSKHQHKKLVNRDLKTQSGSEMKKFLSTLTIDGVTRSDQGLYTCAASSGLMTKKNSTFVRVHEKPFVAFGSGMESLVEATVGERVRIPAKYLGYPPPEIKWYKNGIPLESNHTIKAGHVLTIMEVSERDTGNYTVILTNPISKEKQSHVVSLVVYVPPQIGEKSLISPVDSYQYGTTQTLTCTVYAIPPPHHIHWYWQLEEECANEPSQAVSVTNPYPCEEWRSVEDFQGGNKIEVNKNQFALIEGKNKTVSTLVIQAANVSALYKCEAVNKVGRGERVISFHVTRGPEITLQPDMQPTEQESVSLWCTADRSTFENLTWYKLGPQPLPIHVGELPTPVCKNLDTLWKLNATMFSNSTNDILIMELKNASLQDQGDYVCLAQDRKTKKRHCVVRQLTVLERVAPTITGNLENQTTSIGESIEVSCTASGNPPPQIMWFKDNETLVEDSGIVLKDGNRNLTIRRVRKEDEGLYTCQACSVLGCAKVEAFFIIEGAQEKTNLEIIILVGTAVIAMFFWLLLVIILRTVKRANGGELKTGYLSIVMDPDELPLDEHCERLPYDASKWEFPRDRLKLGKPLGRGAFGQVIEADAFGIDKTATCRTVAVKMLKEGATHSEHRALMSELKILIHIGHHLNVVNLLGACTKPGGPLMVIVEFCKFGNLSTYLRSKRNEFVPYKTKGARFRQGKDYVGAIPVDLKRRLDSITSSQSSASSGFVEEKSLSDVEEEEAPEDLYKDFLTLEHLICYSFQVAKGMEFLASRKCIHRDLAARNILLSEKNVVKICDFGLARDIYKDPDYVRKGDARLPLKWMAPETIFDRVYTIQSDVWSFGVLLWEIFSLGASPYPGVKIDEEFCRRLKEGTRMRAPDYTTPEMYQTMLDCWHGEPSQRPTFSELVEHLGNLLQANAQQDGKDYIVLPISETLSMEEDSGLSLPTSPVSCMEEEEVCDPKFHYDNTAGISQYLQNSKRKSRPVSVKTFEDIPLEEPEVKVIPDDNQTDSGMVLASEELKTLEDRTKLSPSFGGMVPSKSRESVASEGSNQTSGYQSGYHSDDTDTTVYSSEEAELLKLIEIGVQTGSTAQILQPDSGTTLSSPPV
Cyclin-dependent kinase 1 (Homo sapiens), sequence (P06493 whole entry, looked up): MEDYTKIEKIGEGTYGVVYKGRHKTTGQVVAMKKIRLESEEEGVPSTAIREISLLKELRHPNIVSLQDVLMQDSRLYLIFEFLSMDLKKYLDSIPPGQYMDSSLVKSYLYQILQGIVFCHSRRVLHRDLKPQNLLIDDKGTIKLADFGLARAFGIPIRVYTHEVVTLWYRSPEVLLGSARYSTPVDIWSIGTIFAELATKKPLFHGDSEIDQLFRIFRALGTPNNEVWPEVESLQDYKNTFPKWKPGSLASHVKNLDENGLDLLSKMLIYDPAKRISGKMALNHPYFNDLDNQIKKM

inhibition [1] [%] | inhibition [2] [%] | inhibition [3] [%] | inhibition [4] [%] | inhibition [5] [%] | inhibition [6] [%] | inhibition [7] [%] | inhibition [8] [%] | inhibition [9] [%] | inhibition [10] [%] | inhibition [11] [%] | inhibition [12] [%] | inhibition [13] [%] | inhibition [14] [%] | inhibition [15] [%] | inhibition [16] [%] | inhibition [17] [%] | inhibition [18] [%] | inhibition [19] [%] | SMILES
0 | 0 | 0 | 0 | 5 | 0 | 2 | 0 | 2 | 0 | 0 | 0 | 0 | 0 | 0 | 17 | 3 | 7 | 0 | COc1ccc(-c2noc(CN3CCN(c4cc(Nc5cccc(O)c5)ncn4)CC3)n2)cc1
0 | 0 | 0 | 0 | 29 | 67 | 0 | 0 | 1 | 0 | 40 | 7 | 0 | 0 | 19 | 87 | 6 | 24 | 22 | Cc1cccc(N(C)c2cc(Nc3ccc(CC(=O)Nc4ccc5ncsc5c4)cc3)ncn2)c1
